# Where “and” joins values, the source holds several entries; their conditions need not be identical. Equal values may be shown once.
# Key:
# [1] = molecular target: T1, Angiotensin-converting enzyme (Oryctolagus cuniculus, UniProt P12822); assay: Inhibition of Angiotensin I converting enzyme
# T1 sequence (P12822 whole entry): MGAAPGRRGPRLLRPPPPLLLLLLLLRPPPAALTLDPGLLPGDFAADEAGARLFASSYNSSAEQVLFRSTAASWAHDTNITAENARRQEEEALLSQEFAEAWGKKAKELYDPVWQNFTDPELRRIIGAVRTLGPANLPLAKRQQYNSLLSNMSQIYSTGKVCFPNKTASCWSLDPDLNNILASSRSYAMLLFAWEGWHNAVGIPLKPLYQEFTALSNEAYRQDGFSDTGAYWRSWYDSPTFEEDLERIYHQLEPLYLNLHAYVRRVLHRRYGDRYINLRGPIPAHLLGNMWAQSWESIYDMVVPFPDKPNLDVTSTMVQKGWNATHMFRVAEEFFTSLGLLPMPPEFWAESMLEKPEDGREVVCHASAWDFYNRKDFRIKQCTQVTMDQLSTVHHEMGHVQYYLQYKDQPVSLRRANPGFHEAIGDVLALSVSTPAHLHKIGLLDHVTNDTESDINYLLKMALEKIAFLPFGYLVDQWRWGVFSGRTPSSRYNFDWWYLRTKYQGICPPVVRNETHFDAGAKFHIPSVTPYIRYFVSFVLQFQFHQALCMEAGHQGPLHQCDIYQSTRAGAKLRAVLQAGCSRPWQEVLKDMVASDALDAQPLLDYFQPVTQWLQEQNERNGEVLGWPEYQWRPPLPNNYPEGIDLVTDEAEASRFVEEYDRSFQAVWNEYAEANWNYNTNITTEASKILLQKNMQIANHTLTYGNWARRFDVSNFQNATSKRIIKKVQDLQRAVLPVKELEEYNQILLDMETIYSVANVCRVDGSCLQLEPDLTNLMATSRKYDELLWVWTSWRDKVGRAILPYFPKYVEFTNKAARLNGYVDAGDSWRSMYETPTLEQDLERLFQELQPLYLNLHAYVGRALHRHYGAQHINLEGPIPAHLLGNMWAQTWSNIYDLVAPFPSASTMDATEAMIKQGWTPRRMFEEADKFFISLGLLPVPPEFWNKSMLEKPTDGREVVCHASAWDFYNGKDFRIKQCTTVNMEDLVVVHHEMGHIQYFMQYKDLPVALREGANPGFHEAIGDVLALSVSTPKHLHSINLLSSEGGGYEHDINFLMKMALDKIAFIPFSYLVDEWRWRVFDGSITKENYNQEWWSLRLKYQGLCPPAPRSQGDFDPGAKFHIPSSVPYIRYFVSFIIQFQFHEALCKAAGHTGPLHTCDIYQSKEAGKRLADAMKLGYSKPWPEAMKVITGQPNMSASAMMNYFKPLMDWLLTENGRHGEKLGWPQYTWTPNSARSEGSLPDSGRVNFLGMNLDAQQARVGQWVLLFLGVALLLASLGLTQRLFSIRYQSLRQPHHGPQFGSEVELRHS
# Rattus norvegicus [2] = assay: Effects of oral dosing (10 mg/kg) on systolic blood pressure in spontaneously hypertensive rats, day 4,at 2 hr; assay type: functional, Artery
# How it was run: (§1)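 Spontaneously hypertensive rats, 6 per group, were dosed orally once daily for 4 days at 0.1, 1.0 or 10 mg/kg. Systolic pressure was recorded before the first dose and at 2 and 24 h after each daily dose. Values are group mean ±SE with change from predose.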
# Rattus norvegicus [3] = assay: Effects of oral dosing (1 mg/kg) on systolic blood pressure in spontaneously hypertensive rats, day 1,at 24 hr; assay type: functional, Artery; how it was run: as §1
# Rattus norvegicus [4] = assay: Effects of oral dosing (1 mg/kg) on systolic blood pressure in spontaneously hypertensive rats, day 1,at 2 hr; assay type: functional, Artery; how it was run: as §1
# Rattus norvegicus [5] = assay: Effects of oral dosing (1 mg/kg) on systolic blood pressure in spontaneously hypertensive rats, day 2,at 24 hr; assay type: functional, Artery; how it was run: as §1
# Rattus norvegicus [6] = assay: Effects of oral dosing (1 mg/kg) on systolic blood pressure in spontaneously hypertensive rats, day 2,at 2 hr; assay type: functional, Artery; how it was run: as §1
# Rattus norvegicus [7] = assay: Effects of oral dosing (1 mg/kg) on systolic blood pressure in spontaneously hypertensive rats, day 3,at 24 hr; assay type: functional, Artery; how it was run: as §1
# Rattus norvegicus [8] = assay: Effects of oral dosing (1 mg/kg) on systolic blood pressure in spontaneously hypertensive rats, day 3,at 2 hr; assay type: functional, Artery; how it was run: as §1
# Rattus norvegicus [9] = assay: Effects of oral dosing (1 mg/kg) on systolic blood pressure in spontaneously hypertensive rats, day 4,at 24 hr; assay type: functional, Artery; how it was run: as §1
# Rattus norvegicus [10] = assay: Effects of oral dosing (1 mg/kg) on systolic blood pressure in spontaneously hypertensive rats, day 4,at 2 hr; assay type: functional, Artery; how it was run: as §1
# Rattus norvegicus [11] = species on record: Rattus norvegicus; assay: Predose systolic blood pressure in spontaneously hypertensive rats; assay type: functional, Artery; how it was run: as §1
# Rattus norvegicus [12] = assay: Effects of oral dosing (10 mg/kg) on systolic blood pressure in spontaneously hypertensive rats, day 1,at 24 hr; assay type: functional, Artery; how it was run: as §1
# Rattus norvegicus [13] = assay: Effects of oral dosing (10 mg/kg) on systolic blood pressure in spontaneously hypertensive rats, day 1,at 2 hr; assay type: functional, Artery; how it was run: as §1
# Rattus norvegicus [14] = assay: Effects of oral dosing (10 mg/kg) on systolic blood pressure in spontaneously hypertensive rats, day 2,at 24 hr; assay type: functional, Artery; how it was run: as §1
# Rattus norvegicus [15] = assay: Effects of oral dosing (10 mg/kg) on systolic blood pressure in spontaneously hypertensive rats, day 2,at 2 hr; assay type: functional, Artery; how it was run: as §1
# Rattus norvegicus [16] = assay: Effects of oral dosing (10 mg/kg) on systolic blood pressure in spontaneously hypertensive rats, day 3,at 24 hr; assay type: functional, Artery; how it was run: as §1
# Rattus norvegicus [17] = assay: Effects of oral dosing (10 mg/kg) on systolic blood pressure in spontaneously hypertensive rats, day 3,at 2 hr; assay type: functional, Artery; how it was run: as §1
# Rattus norvegicus [18] = assay: Effects of oral dosing (10 mg/kg) on systolic blood pressure in spontaneously hypertensive rats, day 4,at 24 hr; assay type: functional, Artery; how it was run: as §1
# Rattus norvegicus [19] = assay: Effects of oral dosing (0.1 mg/kg) on systolic blood pressure in spontaneously hypertensive rats, day 1,at 24 hr; assay type: functional, Artery; how it was run: as §1
# Rattus norvegicus [20] = assay: Effects of oral dosing (0.1 mg/kg) on systolic blood pressure in spontaneously hypertensive rats, day 1,at 2 hr; assay type: functional, Artery; how it was run: as §1
# Rattus norvegicus [21] = assay: Effects of oral dosing (0.1 mg/kg) on systolic blood pressure in spontaneously hypertensive rats, day 2,at 24 hr; assay type: functional, Artery; how it was run: as §1
# Rattus norvegicus [22] = assay: Effects of oral dosing (0.1 mg/kg) on systolic blood pressure in spontaneously hypertensive rats, day 2,at 2 hr; assay type: functional, Artery; how it was run: as §1
# Rattus norvegicus [23] = assay: Effects of oral dosing (0.1 mg/kg) on systolic blood pressure in spontaneously hypertensive rats, day 3,at 24 hr; assay type: functional, Artery; how it was run: as §1
# Rattus norvegicus [24] = assay: Effects of oral dosing (0.1 mg/kg) on systolic blood pressure in spontaneously hypertensive rats, day 3,at 2 hr; assay type: functional, Artery; how it was run: as §1
# Rattus norvegicus [25] = assay: Effects of oral dosing (0.1 mg/kg) on systolic blood pressure in spontaneously hypertensive rats, day 4,at 2 hr; assay type: functional, Artery; how it was run: as §1
# Rattus norvegicus [26] = assay: Effects of oral dosing (0.1 mg/kg) on systolic blood pressure in spontaneously hypertensive rats, day 4,at 24 hr; assay type: functional, Artery; how it was run: as §1
structure (smiles),measurement,setting,value
O=C(O)CN1C(=O)[C@@H](N[C@@H](CCc2ccccc2)C(=O)O)CCCc2ccccc21,IC50,[1],4 nM
CCOC(=O)[C@H](CCc1ccccc1)N[C@@H](C)C(=O)N1CCC[C@H]1C(=O)O,Systolic blood pressure,Rattus norvegicus [2],135.5 mmHg
same,Systolic blood pressure,Rattus norvegicus [3],169.5 mmHg
same,Systolic blood pressure,Rattus norvegicus [4],160 mmHg
same,Systolic blood pressure,Rattus norvegicus [5],168.7 mmHg
same,Systolic blood pressure,Rattus norvegicus [6],158.7 mmHg
same,Systolic blood pressure,Rattus norvegicus [7],160 mmHg
same,Systolic blood pressure,Rattus norvegicus [8],146.7 mmHg
same,Systolic blood pressure,Rattus norvegicus [9],160.8 mmHg
same,Systolic blood pressure,Rattus norvegicus [10],145 mmHg
same,Systolic blood pressure,Rattus norvegicus [11],197.7 mmHg and 186.8 mmHg and 199 mmHg
same,Systolic blood pressure,Rattus norvegicus [12],168.3 mmHg
same,Systolic blood pressure,Rattus norvegicus [13],152.5 mmHg
same,Systolic blood pressure,Rattus norvegicus [14],163 mmHg
same,Systolic blood pressure,Rattus norvegicus [15],138.5 mmHg
same,Systolic blood pressure,Rattus norvegicus [16],174 mmHg
same,Systolic blood pressure,Rattus norvegicus [17],124.5 mmHg
same,Systolic blood pressure,Rattus norvegicus [18],159.8 mmHg
same,Systolic blood pressure,Rattus norvegicus [19],175.8 mmHg
same,Systolic blood pressure,Rattus norvegicus [20],197.5 mmHg
same,Systolic blood pressure,Rattus norvegicus [21],173.7 mmHg
same,Systolic blood pressure,Rattus norvegicus [22],172 mmHg
same,Systolic blood pressure,Rattus norvegicus [23],173.5 mmHg
same,Systolic blood pressure,Rattus norvegicus [24],175.7 mmHg
same,Systolic blood pressure,Rattus norvegicus [25],168 mmHg
same,Systolic blood pressure,Rattus norvegicus [26],204 mmHg
CCOC(=O)[C@H](CCc1ccccc1)N[C@H]1CCc2ccccc2N(CC(=O)O)C1=O.Cl [BENAZEPRIL HYDROCHLORIDE],Systolic blood pressure,Rattus norvegicus [2],130.8 mmHg
same,Systolic blood pressure,Rattus norvegicus [3],185.8 mmHg
same,Systolic blood pressure,Rattus norvegicus [4],185.7 mmHg
same,Systolic blood pressure,Rattus norvegicus [5],168.7 mmHg
same,Systolic blood pressure,Rattus norvegicus [6],182.8 mmHg
same,Systolic blood pressure,Rattus norvegicus [7],177.3 mmHg
same,Systolic blood pressure,Rattus norvegicus [8],166.5 mmHg
same,Systolic blood pressure,Rattus norvegicus [9],180.2 mmHg
same,Systolic blood pressure,Rattus norvegicus [10],171.3 mmHg
same,Systolic blood pressure,Rattus norvegicus [11],193.6 mmHg and 200 mmHg and 198 mmHg
same,Systolic blood pressure,Rattus norvegicus [12],167.5 mmHg
same,Systolic blood pressure,Rattus norvegicus [13],162.2 mmHg
same,Systolic blood pressure,Rattus norvegicus [14],147.3 mmHg
same,Systolic blood pressure,Rattus norvegicus [15],146 mmHg
same,Systolic blood pressure,Rattus norvegicus [16],150.2 mmHg
same,Systolic blood pressure,Rattus norvegicus [17],131 mmHg
same,Systolic blood pressure,Rattus norvegicus [18],150 mmHg
same,Systolic blood pressure,Rattus norvegicus [19],186 mmHg
same,Systolic blood pressure,Rattus norvegicus [20],193.8 mmHg
same,Systolic blood pressure,Rattus norvegicus [21],169.8 mmHg
same,Systolic blood pressure,Rattus norvegicus [22],195.8 mmHg
same,Systolic blood pressure,Rattus norvegicus [23],172.4 mmHg
same,Systolic blood pressure,Rattus norvegicus [24],176.2 mmHg
same,Systolic blood pressure,Rattus norvegicus [25],182.8 mmHg
same,Systolic blood pressure,Rattus norvegicus [26],176 mmHg
O=C(O)CN1C(=O)[C@@H](N[C@@H](CCc2ccccc2)C(=O)O)CCc2ccccc21 (stereo in doubt; 4e),IC50,[1],5.2 nM
O=C(O)CN1C(=O)[C@H](N[C@@H](CCc2ccccc2)C(=O)O)Cc2ccccc21,IC50,[1],5100 nM
O=C(O)CN1C(=O)[C@@H](N[C@@H](CCc2ccccc2)C(=O)O)Cc2ccccc21,IC50,[1],610 nM and 1200 nM
O=C(O)CN1C(=O)[C@@H](N[C@@H](CCc2ccccc2)C(=O)O)CCc2ccccc21 (stereo in doubt; 4f),IC50,[1],58 nM
O=C(O)CN1C(=O)[C@@H](N[C@@H](CCc2ccccc2)C(=O)O)CCc2ccccc21 (stereo in doubt; 4b),IC50,[1],2.8 nM
O=C(O)CN1C(=O)[C@H](N[C@@H](CCc2ccccc2)C(=O)O)CCCc2ccccc21,IC50,[1],62 nM

# Source: ChEMBL document CHEMBL1122824, “Synthesis and biological properties of (carboxyalkyl)amino-substituted bicyclic lactam inhibitors of angiotensin converting enzyme” (J Med Chem, 1985)
